Measurements taken from ChEMBL document CHEMBL1782042, “Efficient microwave-assisted synthesis and antitumor activity of novel 4,4'-methylenebis[2-(3-aryl-4,5-dihydro-1H-pyrazol-5-yl)phenols]” (Eur J Med Chem, 2011).

Tests used:
NCI-H226 [1] = experiment: Anticancer activity against human NCI-H226 cells after 48 hrs by sulforhodamine B assay; format: functional; conditions: NCI-H226, 48 h
Summary of the method: (§1)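 NCI 60-cell-line in vitro screen, second stage: five concentration levels (100, 10, 1.0, 0.1 and 0.01 μM) with 48 h continuous drug exposure. Cell growth was estimated by sulforhodamine B protein staining. GI50 is the drug concentration that gives a 50% reduction in net protein increase relative to control cells over the incubation.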

T47D = experiment: Anticancer activity against human T47D cells after 48 hrs by sulforhodamine B assay; format: functional
Summary of the method: (§2)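 NCI 60-cell-line screen, second stage. Five concentration levels (100, 10, 1.0, 0.1 and 0.01 μM), 48 h continuous drug exposure. Cell growth was estimated by sulforhodamine B protein staining. GI50 is the concentration giving a 50% reduction in net protein increase relative to control cells over the drug incubation. Compounds entered this stage after an earlier single-dose screen.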

SW-620 = experiment: Anticancer activity against human SW620 cells after 48 hrs by sulforhodamine B assay; format: functional; conditions: SW-620, 48 h; summary of the method: as §2
OVCAR-8 = experiment: Anticancer activity against human OVCAR8 cells after 48 hrs by sulforhodamine B assay; format: functional; conditions: OVCAR-8, 48 h; summary of the method: as §1
SNB-19 = experiment: Anticancer activity against human SNB19 cells after 48 hrs by sulforhodamine B assay; format: functional; conditions: SNB-19, 48 h; summary of the method: as §1
SNB-75 = experiment: Anticancer activity against human SNB75 cells after 48 hrs by sulforhodamine B assay; format: functional; conditions: SNB-75, 48 h; summary of the method: as §2
MDA-MB-435 [2] = experiment: Cytotoxicity against human MDA-MB-435 cells; format: cell-based
Summary of the method: (§3)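 NCI 60 human tumour cell line screen, second stage at five concentrations (100, 10, 1.0, 0.1 and 0.01 μM). Continuous drug exposure for 48 h, with cell growth estimated by sulforhodamine B protein staining. GI50 is the drug concentration giving a 50% reduction in net protein increase relative to control cells over the incubation.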

A549 [3] = experiment: Anticancer activity against human A549 cells after 48 hrs by sulforhodamine B assay; format: functional; conditions: A549, 48 h; summary of the method: as §1
SK-MEL-5 = experiment: Cytotoxicity against human SK-MEL-5 cells; format: cell-based; summary of the method: as §3
LOX IMVI = experiment: Anticancer activity against human LOXIMVI cells after 48 hrs by sulforhodamine B assay; format: functional; summary of the method: as §1
NCI-H23 = experiment: Cytotoxicity against human NCI-H23 cells; format: cell-based; summary of the method: as §3
K562 [4] = experiment: Cytotoxicity against human K562 cells; format: cell-based; summary of the method: as §3
SN12C [5] = experiment: Cytotoxicity against human SN12C cells; format: cell-based
Summary of the method: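 NCI 60 human tumour cell line screen; five concentration levels (100, 10, 1.0, 0.1 and 0.01 μM), 48 h continuous drug exposure. Cell growth estimated by sulforhodamine B (SRB) protein staining. GI50 taken as the drug concentration giving a 50% reduction in net protein increase relative to control cells over the incubation.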

MCF7 [6] = experiment: Cytotoxicity against human MCF7 cells; format: cell-based; summary of the method: as §3
NCI-H226 [7] = experiment: Cytotoxicity against human NCI-H226 cells; format: cell-based; summary of the method: as §3
SK-MEL-2 = experiment: Anticancer activity against human SK-MEL-2 cells after 48 hrs by sulforhodamine B assay; format: functional; conditions: SK-MEL-2, 48 h; summary of the method: as §1
HOP-62 = experiment: Cytotoxicity against human HOP62 cells; format: cell-based; summary of the method: as §3
MDA-MB-435 [8] = experiment: Anticancer activity against human MDA-MB-435 cells after 48 hrs by sulforhodamine B assay; format: functional; conditions: MDA-MB-435, 48 h; summary of the method: as §1
HCT-116 = experiment: Cytotoxicity against human HCT116 cells; format: cell-based; summary of the method: as §3
A549 [9] = experiment: Cytotoxicity against human A549 cells; format: cell-based; summary of the method: as §3
Hs-578T = experiment: Cytotoxicity against human Hs578T cells; format: cell-based; summary of the method: as §3
ACHN = experiment: Anticancer activity against human ACHN cells after 48 hrs by sulforhodamine B assay; format: functional; summary of the method: as §1
HOP-92 = experiment: Anticancer activity against human HOP92 cells after 48 hrs by sulforhodamine B assay; format: functional; conditions: HOP-92, 48 h; summary of the method: as §1
SN12C [10] = experiment: Anticancer activity against human SN12C cells after 48 hrs by sulforhodamine B assay; format: functional; summary of the method: as §1
HCT-15 = experiment: Anticancer activity against human HCT15 cells after 48 hrs by sulforhodamine B assay; format: functional; conditions: HCT-15, 48 h; summary of the method: as §1
OVCAR-4 [11] = experiment: Anticancer activity against human OVCAR4 cells after 48 hrs by sulforhodamine B assay; format: functional; conditions: OVCAR-4, 48 h; summary of the method: as §1
OVCAR-4 [12] = experiment: Cytotoxicity against human OVCAR4 cells; format: cell-based; summary of the method: as §3
MCF7 [13] = experiment: Anticancer activity against human MCF7 cells after 48 hrs by sulforhodamine B assay; format: functional; conditions: MCF7, 48 h; summary of the method: as §1
BT-549 = experiment: Cytotoxicity against human BT549 cells; format: cell-based; summary of the method: as §3
RXF 393 = experiment: Anticancer activity against human RXF393 cells after 48 hrs by sulforhodamine B assay; format: functional; conditions: RXF 393, 48 h; summary of the method: as §1
786-0 = experiment: Anticancer activity against human 786-0 cells after 48 hrs by sulforhodamine B assay; format: functional; conditions: 786-0, 48 h; summary of the method: as §1
RPMI-8226 = experiment: Cytotoxicity against human RPMI8226 cells; format: cell-based; summary of the method: as §3
K562 [14] = experiment: Anticancer activity against human K562 cells after 48 hrs by sulforhodamine B assay; format: functional; conditions: K562, 48 h; summary of the method: as §1

Compound: Cc1ccc(C2=NNC(c3cc(Cc4ccc(O)c(C5CC(c6ccc(C)cc6)=NN5)c4)ccc3O)C2)cc1 (stereo not drawn)
- GI50 (NCI-H226 [1]): 8.28 µM
- GI50 (T47D): 4.61 µM
- GI50 (SW-620): 7.96 µM
- GI50 (OVCAR-8): 6.36 µM
- GI50 (SNB-19): 6.89 µM
- GI50 (SNB-75): 4.98 µM
- LC50 (MDA-MB-435 [2]): > 100 µM
- GI50 (A549 [3]): 6.84 µM
- LC50 (SK-MEL-5): 31.7 µM
- GI50 (LOX IMVI): 7.38 µM
- LC50 (NCI-H23): > 100 µM
- LC50 (K562 [4]): > 100 µM
- LC50 (SN12C [5]): > 100 µM
- LC50 (MCF7 [6]): 71.8 µM
- LC50 (NCI-H226 [7]): > 100 µM
- GI50 (SK-MEL-2): 5.9 µM
- LC50 (HOP-62): > 100 µM
- GI50 (MDA-MB-435 [8]): 8.52 µM
- LC50 (HCT-116): 55.2 µM
- LC50 (A549 [9]): > 100 µM
- LC50 (Hs-578T): > 100 µM
- GI50 (ACHN): 5.56 µM
- GI50 (HOP-92): 8.28 µM
- GI50 (SN12C [10]): 8.84 µM
- GI50 (HCT-15): 3.64 µM
- GI50 (OVCAR-4 [11]): 5.36 µM
- LC50 (OVCAR-4 [12]): > 100 µM
- GI50 (MCF7 [13]): 3.3 µM
- LC50 (BT-549): > 100 µM
- GI50 (RXF 393): 4.18 µM
- GI50 (786-0): 8.39 µM
- LC50 (RPMI-8226): > 100 µM
- GI50 (K562 [14]): 7.73 µM
